Data reported in publication PMC9989826 (Cell Reports, 2023).

Tests used:
[1] = system: CCl4-intoxicated Nep−/− mice; assay: Captopril or losartan co-treatment of CCl4-intoxicated Nep−/− mice; assay type: in vivo, mouse; settings: losartan 5 mg/kg/day or captopril 4 mg/kg/day for four weeks, vs non-treated fibrotic Nep−/− mice, n = 6
Summary of the method: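 Nep−/− mice (C57BL/6J background, male and female, 10–12 weeks) exposed to CCl4 at 1L/min three times weekly for four weeks, with phenobarbital 3.0 mg/kg/day in drinking water. Losartan or captopril co-treatment ran through the same four weeks. Sirius red-stained sections scored by morphometry; portal pressure recorded in mm Hg; hepatic Col1a1 mRNA by qPCR. Mean ± SEM.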

[2] = system: fibrotic WT (C57BL6/J) mice; assay: Entresto study: oral treatment of fibrotic WT mice; assay type: in vivo, mouse; settings: oral 100 mg/kg for 14 days; fibrotic mice vs control
Summary of the method: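 Male and female WT mice, 10–12 weeks, made fibrotic over 7 weeks by i.p. CCl4 plus either ethanol in drinking water or Western diet. Entresto tablet (49mg/51mg) crushed and resuspended in 0.9% NaCl; valsartan and sacubitril prepared the same way. Dosed orally for 14 days until sacrifice. Portal pressure measured at the end; hepatic Col1a1 mRNA also assessed. Mean ± SEM.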

[3] = system: primary mouse HSC (WT and Nep−/−); assay: Western blot of ROCK, p-moesin and p-ERK in primary HSCs; assay type: cell-based; settings: NPY 1 nM, 24 h, compared with WT cells
Summary of the method: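 Primary HSCs from WT and Nep−/− mice were cultured at least one week until fully activated. They were seeded at 300,000 cells/well in DMEM with 20% FBS, and buffers were free of Zn and EDTA. […] Protein was read by western blot with GAPDH as loading control.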

[4] = system: primary mouse HSC (WT and Nep−/−); assay: mRNA expression; assay type: cell-based; settings: NPY 1 nM, 24 h
[5] = system: primary Nep−/− HSCs; assay: Determination of cellular cAMP; assay type: cell-based, mouse; settings: serum starved, full-length NPY 1 nM or mix of C-terminal fragments 30 μM, 30 min (methods), 24 h (Figure 4F), n = 3–4
Summary of the method: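 HSCs isolated from WT and Nep−/− mice were cultured at least one week (fully activated) in DMEM/20% FBS with penicillin-streptomycin, in Zn- and EDTA-free buffers. […] Competitive cAMP ELISA, normalised to total protein; mean ± SEM.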

[6] = system: WT mice; assay: Intraperitoneal injection of NPYFL or its C-terminal fragments in WT mice; assay type: in vivo, mouse; settings: i.p., 72 hours, n = 6/group
[7] = system: primary HSCs from Nep−/− mice; assay: Immunofluorescence and confocal microscopy of collagen I and αSMA; assay type: cell-based, mouse; settings: full-length NPY, 24 h
Summary of the method: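 Primary Nep−/− HSCs, activated by at least one week of culture, were serum-starved 12 h. […] Cells were fixed in 4% paraformaldehyde and permeabilized with 1% Triton X-100, each 10 min at 37°C, then blocked 1 h in 1% BSA. Anti-collagen I (1:50) and anti-α-SMA (1:200) ran overnight at 4°C, secondaries (1:3000) 2 h, with DAPI counterstain. Confocal fluorescence was quantified from three independent experiments.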

[8] = system: primary mouse HSC (WT and Nep−/−); assay: Collagen gel contraction assay; assay type: cell-based; settings: primary mouse HSCs on collagen gels, NPY 0–100 nM, 0–48 h; Nep−/− vs WT
Summary of the method: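 Primary HSCs were isolated from WT and Nep−/− mice and cultured at least one week until fully activated. 1 × 10^4 cells were embedded in 1 mg/mL collagen gels, in triplicate per group. […] Gel area was tracked from images taken at fixed camera distance over time, as % of initial surface; mean ± SEM, n = 3–6.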

With `C[C@H](CS)C(=O)N1CCC[C@H]1C(=O)O` [captopril] the “hepatic Col1a1 mRNA expression” value [1] was “significantly reduced” and the portal pressure [1] was “significantly reduced”.
With `CCCCc1nc(Cl)c(CO)n1Cc1ccc(-c2ccccc2-c2nn[nH]n2)cc1` [losartan] the “hepatic Col1a1 mRNA expression” value [1] was “significantly reduced” and the portal pressure [1] was “significantly reduced”.
With `CCOC(=O)[C@H](C)C[C@@H](Cc1ccc(-c2ccccc2)cc1)NC(=O)CCC(=O)O` [sacubitril] the “portal pressure, single components of Entresto” value [2] was “Neither valsartan nor sacubitril were able to significantly reduce portal pressure”.
For `CCCCC(=O)N(Cc1ccc(-c2ccccc2-c2nnn[nH]2)cc1)[C@H](C(=O)O)C(C)C` [valsartan], the “portal pressure, single components of Entresto” value [2] was “Neither valsartan nor sacubitril were able to significantly reduce portal pressure”.
Neuropeptide Y [NPY] was tested, and the “ROCK protein and p-moesin expression (western blot)” value [3] was “increased further”, the “Col1a1 mRNA level” value ([4]; Nep−/− HSCs) was “decreased” and the “Tgfβ1 mRNA level” value ([4]; Nep−/− HSCs) was “decreased”. The “Acta2 mRNA expression” value ([4]; Nep−/− HSCs, compared with WT control) was “induced”, the “Col1a1 mRNA level” value ([4]; WT HSCs) was “increased” and the “Tgfβ1 mRNA level” value ([4]; WT HSCs) was “increased”. The “cAMP measurements (pmol cAMP per mg of total protein)” value [5] was “reduction”, the “hepatic Acta2 mRNA expression” value [6] was “significantly induced” and the “hepatic mRNA expression of the main fibrotic markers, Col1a1 and Tgfβ1” value [6] was “induced”. For the same compound, the portal pressure [6] was “increase”, the “αSMA expression (immunofluorescence)” value [7] was “increased” and the “HSC contraction (decrease of gel surface)” value [8] was “induced more HSC contraction”.
